The target of experiment [1] is PBS RNA. Description: Binding affinity to HIV1 (+)PBS/(-)PBS RNA sequence assessed as inhibition of recombinant full-length HIV-1 nucleocapsid protein-mediated (+)/(-)PBS RNA annealing preincubated with (+)/(-)PBS RNA for 15 mins followed by NC addition and measured after 10 mins by RAMPA assay. The experiment is classed as nucleic-acid assay, Human immunodeficiency virus 1. The method in brief:
(§1)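 Each folded PBS RNA strand (1 μM) was preincubated with compound for 15 min at room temperature. The two strands were then mixed with annealer: NC at 3 μM for line 4, Tat(48–57) […]. Annealing ran 10 min at room temperature and products were resolved by gel. The annealer-induced duplex band was quantified to derive IC50, reported as mean ± SEM of triplicate experiments.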

In experiment [2] the target is PBS RNA. Description: Binding affinity to HIV1 (+)/(-) PBS RNA sequence assessed as inhibition of HIV-1 Tat (48 to 57 residues) mediated (+)/(-)PBS RNA annealing preincubated with (+)/(-)PBS RNA for 15 mins followed by peptide addition and measured after 10 mins by RAMPA assay. The format is nucleic-acid assay, Human immunodeficiency virus 1. The procedure, abridged:
as §1

Experiment [3] concerns PBS RNA. Description: Binding affinity to HIV1 (+)PBS RNA assessed as compound-RNA complex formation at stoichiometry ratio of 1:1 incubated for 30 mins measured under non-denaturing conditions by ESI-MS analysis. As to conditions: Human immunodeficiency virus 1. The experiment is classed as nucleic-acid assay. The procedure, abridged:
(§2)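 In ESI-MS spectra of compound–RNA mixtures, peaks for free RNA and complexed species were quantified. The percentage of bound substrate in each spectrum gave the relative binding affinity for each RNA construct.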

The subject of experiment [4] is PBS RNA. Description: Binding affinity to HIV1 (-)PBS RNA assessed as compound-RNA complex formation at stoichiometry ratio of 1:1 incubated for 30 mins measured under non-denaturing conditions by ESI-MS analysis. The following applies: Human immunodeficiency virus 1. The experiment is classed as nucleic-acid assay. The method in brief:
as §2

The test system of experiment [5] is PBS RNA. Description: Binding affinity to HIV1 (+)PBS RNA assessed as compound-RNA complex formation at stoichiometry ratio of 2:1 incubated for 30 mins measured under non-denaturing conditions by ESI-MS analysis. The following applies: Human immunodeficiency virus 1. The experiment is classed as nucleic-acid assay. The procedure, abridged: (§3)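 ESI-MS binding: compound–RNA mixtures analysed for free and compound-bound RNA species, including 2:1 complexes. Species peak intensities were quantified to give the free versus bound partitioning, and the percentage of bound substrate in each spectrum was used to derive relative binding affinity for each RNA construct.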

Experiment [6] has as its system PBS RNA. Description: Binding affinity to HIV1 (-)PBS RNA assessed as compound-RNA complex formation at stoichiometry ratio of 2:1 incubated for 30 mins measured under non-denaturing conditions by ESI-MS analysis. The experiment is classed as nucleic-acid assay. The following applies: Human immunodeficiency virus 1. The procedure, abridged: as §3
Experiment [7] has as its system PBS RNA. Description: Binding affinity to HIV1 (+)PBS RNA at apical loop assessed as compound-RNA complex formation at stoichiometry ratio of 1:1 by MS/MS spectrum analysis. The format is nucleic-acid assay. As to conditions: Human immunodeficiency virus 1.

A word on the IC50: it is the concentration that gives 50% inhibition.

The structures appear in SMILES notation. Activity calls are given as the source filed them. No cut-off for these calls is given here.

With `C[C@H](NC1(N)CCNCC1)C(=O)Nc1ccc2c(c1)C(=O)c1ccc(NC(=O)[C@H](C)NC3(N)CCNCC3)cc1C2=O`, the IC50 on PBS RNA [1] and on PBS RNA [2] was above 200 µM throughout. The result in the experiment on PBS RNA [3] and with PBS RNA [4] was Active.
As for `NCCCCC(N)C(=O)NCCC(=O)Nc1ccc2c(c1)C(=O)c1ccc(NC(=O)CCNC(=O)C(N)CCCCN)cc1C2=O` (stereo unspecified), the IC50 was 85 µM on PBS RNA [1] and above 100 µM at PBS RNA [2].
On to `C[C@H](NC(=O)C(N)CCCCN)C(=O)Nc1ccc2c(c1)C(=O)c1ccc(NC(=O)[C@H](C)NC(=O)C(N)CCCCN)cc1C2=O` (stereo partly specified), for which the 50% inhibitory concentration (IC50) at PBS RNA [1] came out at 12 µM; at PBS RNA [2] it was 15 µM. In addition, the result in the experiment with PBS RNA [5], in the experiment on PBS RNA [6] and in the experiment on PBS RNA [7] was Active.
On to `NCCCC(N)C(=O)NCCC(=O)Nc1ccc2c(c1)C(=O)c1ccc(NC(=O)CCNC(=O)C(N)CCCN)cc1C2=O` (stereo unspecified), for which the IC50 on PBS RNA [1] and at PBS RNA [2] was 20 µM each time. Moreover, the result with PBS RNA [5] and with PBS RNA [6] was Active.
On to `C[C@@H](NC(=O)C(N)CCCN)C(=O)Nc1ccc2c(c1)C(=O)c1ccc(NC(=O)[C@@H](C)NC(=O)C(N)CCCN)cc1C2=O` (stereo partly specified), for which the IC50 turned out to be 55 µM on PBS RNA [1] and 54 µM at PBS RNA [2]. For the same compound, the outcome in the experiment on PBS RNA [3] and with PBS RNA [4] was Active.
Turning to `NCCCCC(N)C(=O)NCC(=O)Nc1ccc2c(c1)C(=O)c1ccc(NC(=O)CNC(=O)C(N)CCCCN)cc1C2=O` (stereo unspecified), the IC50 on PBS RNA [1] was 23 µM; at PBS RNA [2], 18 µM. The outcome in the experiment with PBS RNA [5] and with PBS RNA [6] was Active.
As for `NCCCC(N)C(=O)NCC(=O)Nc1ccc2c(c1)C(=O)c1ccc(NC(=O)CNC(=O)C(N)CCCN)cc1C2=O` (stereo unspecified), the IC50 at PBS RNA [1] worked out at 30 µM; on PBS RNA [2], 34 µM. In addition, the outcome in the experiment on PBS RNA [3] and in the experiment with PBS RNA [4] was Active.
For `C[C@@H](NC1CCNCC1)C(=O)Nc1ccc2c(c1)C(=O)c1ccc(NC(=O)[C@@H](C)NC3CCNCC3)cc1C2=O`, the IC50 on PBS RNA [1] and on PBS RNA [2] was above 200 µM in each case. The result in the experiment with PBS RNA [3] and in the experiment with PBS RNA [4] was Active.
Take `C[C@H](NC(=O)C(N)CCN)C(=O)Nc1ccc2c(c1)C(=O)c1ccc(NC(=O)[C@H](C)NC(=O)C(N)CCN)cc1C2=O` (stereo partly specified): the IC50 on PBS RNA [1] is 88 µM; on PBS RNA [2], above 100 µM. Also, the outcome in the experiment with PBS RNA [3] and with PBS RNA [4] was Active.
Take `NCCC(N)C(=O)NCCC(=O)Nc1ccc2c(c1)C(=O)c1ccc(NC(=O)CCNC(=O)C(N)CCN)cc1C2=O` (stereo unspecified): the IC50 was found to be 30 µM on PBS RNA [1] and 24 µM at PBS RNA [2]. The outcome in the experiment with PBS RNA [3] and with PBS RNA [4] was Active.
For the compound `C[C@H](NC(=O)C(N)CN)C(=O)Nc1ccc2c(c1)C(=O)c1ccc(NC(=O)[C@H](C)NC(=O)C(N)CN)cc1C2=O` (stereo partly specified), the IC50 was 54 µM at PBS RNA [1] and 45 µM on PBS RNA [2]. Moreover, the result with PBS RNA [3] and in the experiment with PBS RNA [4] was Active.
On to `C[C@H](NC(=O)C(N)CCCN)C(=O)Nc1ccc2c(c1)C(=O)c1ccc(NC(=O)[C@H](C)NC(=O)C(N)CCCN)cc1C2=O` (stereo partly specified), for which the IC50 at PBS RNA [1] was determined as 21 µM; at PBS RNA [2] it was 16 µM. Further, the result in the experiment on PBS RNA [3] and in the experiment on PBS RNA [4] was Active.
For the compound `C[C@@H](NC(=O)C(N)CCCCN)C(=O)Nc1ccc2c(c1)C(=O)c1ccc(NC(=O)[C@@H](C)NC(=O)C(N)CCCCN)cc1C2=O` (stereo partly specified), the concentration for half-maximal inhibition (IC50) at PBS RNA [1] amounted to 54 µM; at PBS RNA [2] it was 48 µM. Further, the result with PBS RNA [3] and in the experiment on PBS RNA [4] was Active.
